The source of these data is ChEMBL document CHEMBL3045605, “Synthesis and anticancer evaluation of novel 3,5-diaryl-thiazolo[4,5-d]pyrimidin-2-one derivatives” (2013).

Each structure is given as a SMILES string.

What all share (type): functional
One assay concerns HOP-92. Description: Anticancer activity against Homo sapiens (human) HOP92 cells assessed as cell growth at 10 uM by SRB assay. The following applies: read-out: Activity. Put shortly:
(§1)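 NCI 60-cell human tumour panel (nine cancer types) screened at one concentration, 10−5 M. Cell growth estimated by sulforhodamine B protein staining and reported as percent growth of treated cells relative to untreated controls.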

The next assay relates to Malme-3M. Description: Anticancer activity against Homo sapiens (human) MALME-3M cells assessed as cell growth at 10 uM by SRB assay. The following applies: read-out: Activity. In a few lines:
as §1

The test system of a further assay is SNB-19. Nature of the assay: Anticancer activity against Homo sapiens (human) SNB19 cells assessed as cell growth at 10 uM by SRB assay. The following applies: read-out: Activity. Put shortly: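 Single-dose screen in the NCI 60-human-tumour-cell-line panel (nine cancer types) at 10−5 M. Cell growth was estimated by sulforhodamine B protein staining and reported as percent growth of treated cells relative to untreated controls.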

For the next assay, the system named is EKVX. Description: Anticancer activity against Homo sapiens (human) EKVX cells assessed as cell growth at 10 uM by SRB assay. The settings on record: read-out: Activity. Put shortly: as §1
For the next assay, the system named is MOLT-4. Nature of the assay: Anticancer activity against Homo sapiens (human) MOLT4 cells by SRB assay. Put shortly:
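Five-dose NCI 60-cell-line panel testing at tenfold dilutions from 10−4 to 10−8 M, with growth read by sulforhodamine B protein staining. For each cell line: GI50 is the molar concentration giving half growth inhibition; TGI is total growth inhibition (cytostatic); LC50 is the molar concentration killing 50% of the initial cells (cytotoxic).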

Regarding `O=c1sc2c(Cl)nc(-c3ccccc3)nc2n1-c1ccccc1`, the growth at 10 µM in the assay on HOP-92 was 24%; with Malme-3M, 62%; in the assay on SNB-19, 70%; in the assay on EKVX, 84%. The compound further gave a 50% growth inhibitory concentration (GI50) with MOLT-4 of 12.9 µM.
